In ChEMBL document CHEMBL1148966, “Cytotoxic steroidal saponins from Polygonatum zanlanscianense” (J Nat Prod, 2004):
≈ marks a conversion by molar mass, not a printed value.

What follows are molecules tested on HeLa (assay: Cytotoxicity against human HeLa cells after 72 hrs by MTT assay).
Format: functional, cell-based
Summary of the method: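 HeLa cells in 96-well microplates; viability by MTT colorimetric assay, optical density read at 570 nm on a plate reader; IC50 reported in µg/mL. Cisplatin run as positive control.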

| Structure (SMILES) | IC50 |
| --- | --- |
| C[C@H]1[C@H]2[C@H](C[C@H]3[C@@H]4CC=C5C[C@@H](O[C@@H]6O[C@H](CO)[C@H](O[C@@H]7O[C@H](CO)[C@@H](O)[C@H](O)[C@H]7O[C@@H]7O[C@H](CO)[C@@H](O)[C@H](O)[C@H]7O)[C@H](O)[C@H]6O)CC[C@]5(C)[C@H]4CC[C@]23C)O[C@]12CC[C@@H](CO)CO2 | 5.24 µg/mL (≈ 5.71 µM) |
| C[C@H]1O[C@@H](O[C@H]2CC[C@@]3(C)C(=CC[C@H]4[C@@H]5C[C@@H]6O[C@@]7(OC[C@H](CO)C[C@@H]7O)[C@@H](C)[C@@H]6[C@@]5(C)C(=O)C[C@@H]43)C2)[C@H](O)[C@@H](O)[C@H]1O[C@@H]1O[C@H](CO)[C@@H](O)[C@H](O)[C@H]1O [POLYGONATOSIDE C] | 7.45 µg/mL (≈ 9.69 µM) |
| C[C@H]1O[C@@H](O[C@H]2CC[C@@]3(C)C(=CC[C@H]4[C@@H]5C[C@@H]6O[C@]7(CC[C@@H](CO[C@@H]8O[C@H](CO)[C@@H](O)[C@H](O)[C@H]8O)CO7)[C@@H](C)[C@@H]6[C@@]5(C)C(=O)C[C@@H]43)C2)[C@H](O)[C@@H](O)[C@H]1O[C@@H]1O[C@H](CO)[C@@H](O)[C@H](O)[C@H]1O [POLYGONATOSIDE A] | 5.06 µg/mL (≈ 5.53 µM) |
| C[C@@H]1O[C@@H](O[C@H]2[C@H](O)[C@@H](O)[C@H](O[C@H]3CC[C@@]4(C)C(=CC[C@H]5[C@@H]6C[C@@H]7O[C@]8(CC[C@@H](CO[C@@H]9O[C@H](CO)[C@@H](O)[C@H](O)[C@H]9O)CO8)[C@@H](C)[C@@H]7[C@@]6(C)CC[C@@H]54)C3)O[C@@H]2CO)[C@H](O)[C@H](O)[C@H]1O [POLYGONATOSIDE D] | 5.83 µg/mL (≈ 6.47 µM) |
| CC1=CC(=O)CC(C)(C)[C@H]1CC[C@@H](C)O[C@@H]1O[C@H](CO[C@@H]2O[C@H](CO)[C@@H](O)[C@H](O)[C@H]2O)[C@@H](O)[C@H](O)[C@H]1O | 20.1 µg/mL (≈ 37.5 µM) |
| C[C@@H]1CC[C@@]2(OC1)O[C@H]1C[C@H]3[C@@H]4CC=C5C[C@@H](O[C@@H]6O[C@H](CO)[C@@H](O)[C@H](O[C@@H]7O[C@H](CO)[C@@H](O)[C@H](O)[C@H]7O)[C@H]6O[C@@H]6O[C@@H](C)[C@H](O)[C@@H](O)[C@H]6O)CC[C@]5(C)[C@H]4CC[C@]3(C)[C@H]1[C@@H]2C [GRACILLIN] | 12.7 µg/mL (≈ 14.4 µM) |
| C[C@@H]1CC[C@@]2(OC1)O[C@H]1C[C@H]3[C@@H]4CC=C5C[C@@H](O[C@@H]6O[C@H](CO)[C@@H](O[C@@H]7OC[C@@H](O)[C@@H](O)[C@@H]7O)[C@H](O)[C@H]6O[C@@H]6O[C@@H](C)[C@H](O)[C@@H](O)[C@H]6O)CC[C@]5(C)[C@H]4CC[C@]3(C)[C@H]1[C@@H]2C | 14.6 µg/mL (≈ 17 µM) |
| C[C@@H]1CC[C@@]2(OC1)O[C@H]1C[C@H]3[C@@H]4CC=C5C[C@@H](O[C@@H]6O[C@H](CO)[C@@H](O)[C@H](O)[C@H]6O[C@@H]6O[C@@H](C)[C@H](O)[C@@H](O)[C@H]6O)CC[C@]5(C)[C@H]4CC[C@]3(C)[C@H]1[C@@H]2C [OPHIOPOGONIN C] | 6.23 µg/mL (≈ 8.62 µM) |
| C[C@@H]1CC[C@@]2(OC1)O[C@H]1C[C@H]3[C@@H]4CC=C5C[C@@H](O[C@@H]6O[C@H](CO)[C@@H](O[C@@H]7OC[C@@H](O)[C@@H](O[C@@H]8O[C@@H](C)[C@H](O[C@@H]9O[C@@H](C)[C@H](O)[C@@H](O)[C@H]9O)[C@@H](O)[C@H]8O)[C@@H]7O)[C@H](O)[C@H]6O[C@@H]6O[C@@H](C)[C@H](O)[C@@H](O)[C@H]6O)CC[C@]5(C)[C@H]4CC[C@]3(C)[C@H]1[C@@H]2C [PARISSAPONIN PB] | 3.14 µg/mL (≈ 2.74 µM) |
| C[C@@H]1O[C@@H](O[C@H]2[C@H](O[C@H]3CC[C@@]4(C)C(=CC[C@H]5[C@@H]6C[C@@H]7O[C@]8(CC[C@@H](CO)CO8)[C@@H](C)[C@@H]7[C@@]6(C)CC[C@@H]54)C3)O[C@H](CO)[C@@H](O[C@@H]3O[C@@H](C)[C@H](O)[C@@H](O)[C@H]3O)[C@@H]2O)[C@H](O)[C@H](O)[C@H]1O | 3.62 µg/mL (≈ 4.09 µM) |
| C[C@H]1[C@H]2[C@H](C[C@H]3[C@@H]4CC=C5C[C@@H](O[C@@H]6O[C@H](CO)[C@H](O[C@@H]7O[C@H](CO)[C@@H](O)[C@H](O)[C@H]7O)[C@H](O)[C@H]6O)CC[C@]5(C)[C@H]4CC(=O)[C@]23C)O[C@]12CC[C@@H](CO[C@@H]1O[C@H](CO)[C@@H](O)[C@H](O)[C@H]1O)CO2 | 5.13 µg/mL (≈ 5.51 µM) |
